Source: ChEMBL document CHEMBL1137333, “Synthesis, radiosynthesis, and biological evaluation of carbon-11 labeled 2beta-carbomethoxy-3beta-(3'-((Z)-2-haloethenyl)phenyl)nortropanes: candidate radioligands for in vivo imaging of the serotonin transporter with positron emission tomography” (J Med Chem, 2006)

Columns and labels:
Cynomolgus monkey [1] = test: Uptake in anesthetized cynomolgus monkey frontal after 4.5 mins; type: ADME, organism-based, Frontal cortex; settings: in vivo, 0.075 h
Method in brief: (§1)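 Baseline microPET scan (P4 scanner) of anesthetized cynomolgus monkeys after injection of the carbon-11 labelled nortropane tracer. Two baseline studies were run per tracer. Radioactivity was followed over time in regional brain time-activity curves.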

Cynomolgus monkey [2] = test: Uptake in anesthetized cynomolgus monkey occipital after 2.5 mins; type: ADME, organism-based, Macaca mulatta, Occipital cortex; settings: rhesus monkey, in vivo; method in brief: as §1
Cynomolgus monkey [3] = test: Uptake in anesthetized cynomolgus monkey caudate after 75.0 mins; type: ADME, organism-based, Caudate nucleus; settings: in vivo, 1.25 h
Method in brief: (§2)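 Baseline microPET (Concorde P4) regional brain time-activity curves in anesthetized cynomolgus monkey following injection of the [11C]-labelled tracer, with radioactivity followed over the scan.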

Cynomolgus monkey [4] = test: Uptake in anesthetized cynomolgus monkey cerebellum after 0.5 mins; type: ADME, organism-based; settings: in vivo; method in brief: as §2
Cynomolgus monkey [5] = test: Uptake in anesthetized cynomolgus monkey putamen after 115.0 mins; type: ADME, organism-based; settings: in vivo
Method in brief: (§3)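 Baseline microPET (Concorde P4) scan in anesthetized cynomolgus monkeys after injection of the carbon-11 labeled tracer, with no chase drug. Regional brain time-activity curves were followed over the scan. Tracer radiochemical purity and specific activity were determined by analytical HPLC at the time of injection.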

Cynomolgus monkey [6] = test: Uptake in anesthetized cynomolgus monkey pons after 15.5 mins; type: ADME, organism-based; settings: in vivo; method in brief: as §3
Cynomolgus monkey [7] = test: Uptake in anesthetized cynomolgus monkey thalamus after 9.5 mins; type: ADME, organism-based; settings: in vivo; method in brief: as §3
Cynomolgus monkey [8] = test: Uptake in anesthetized cynomolgus monkey frontal after 3.5 mins; type: ADME, organism-based, Frontal cortex; settings: in vivo; method in brief: as §1
Cynomolgus monkey [9] = test: Uptake in anesthetized cynomolgus monkey medulla after 9.5 mins; type: ADME, organism-based, Medulla of organ; settings: in vivo; method in brief: as §1
Cynomolgus monkey [10] = test: Uptake in anesthetized cynomolgus monkey occipital after 55.0 mins; type: ADME, organism-based, Occipital cortex; settings: in vivo; method in brief: as §1
Cynomolgus monkey [11] = test: Uptake in anesthetized cynomolgus monkey pons after 27.5 mins; type: ADME, organism-based; settings: in vivo; method in brief: as §3
Cynomolgus monkey [12] = test: Ratio of uptake in caudate to cerebellum of anesthetized cynomolgus monkey after 85 mins; type: ADME, organism-based; settings: in vivo
Method in brief: (§4)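 Baseline microPET (Concorde P4) in anesthetized cynomolgus monkey after injection of the [11C]-labelled tracer. Regional time-activity curves were taken, and each region's uptake was divided by cerebellum uptake (low-SERT reference) at 65, 85 and 105 min postinjection.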

Cynomolgus monkey [13] = test: Uptake in anesthetized cynomolgus monkey pons after 95.0 mins; type: ADME, organism-based; settings: in vivo; method in brief: as §3
Cynomolgus monkey [14] = test: Uptake in anesthetized cynomolgus monkey cerebellum after 95.0 mins; type: ADME, organism-based; settings: in vivo; method in brief: as §2
Cynomolgus monkey [15] = test: Uptake in anesthetized cynomolgus monkey cerebellum after 18.5 mins; type: ADME, organism-based, Macaca mulatta; settings: rhesus monkey, in vivo; method in brief: as §2
Cynomolgus monkey [16] = test: Uptake in anesthetized cynomolgus monkey caudate after 35.0 mins; type: ADME, organism-based, Caudate nucleus; settings: in vivo; method in brief: as §2
Cynomolgus monkey [17] = test: Uptake in anesthetized cynomolgus monkey thalamus after 3.5 mins; type: ADME, organism-based; settings: in vivo; method in brief: as §3
Cynomolgus monkey [18] = test: Uptake in anesthetized cynomolgus monkey pons after 18.5 mins; type: ADME, organism-based; settings: in vivo; method in brief: as §3
Cynomolgus monkey [19] = test: Ratio of uptake in putamen to cerebellum of anesthetized cynomolgus monkey after 105 mins; type: ADME, organism-based; settings: in vivo, 1.75 h; method in brief: as §4
Cynomolgus monkey [20] = test: Ratio of uptake in medulla to cerebellum of anesthetized cynomolgus monkey after 85 mins; type: ADME, organism-based; settings: in vivo; method in brief: as §4
Cynomolgus monkey [21] = test: Uptake in anesthetized cynomolgus monkey caudate after 45.0 mins; type: ADME, organism-based, Caudate nucleus; settings: in vivo, 0.75 h; method in brief: as §2
Cynomolgus monkey [22] = test: Uptake in anesthetized cynomolgus monkey thalamus after 55.0 mins; type: ADME, organism-based; settings: in vivo; method in brief: as §3
Cynomolgus monkey [23] = test: Uptake in anesthetized cynomolgus monkey putamen after 75.0 mins; type: ADME, organism-based; settings: in vivo, 1.25 h; method in brief: as §3
Cynomolgus monkey [24] = test: Uptake in anesthetized cynomolgus monkey caudate after 9.5 mins; type: ADME, organism-based, Caudate nucleus; settings: in vivo; method in brief: as §2
Cynomolgus monkey [25] = test: Uptake in anesthetized cynomolgus monkey midbrain after 95.0 mins; type: ADME, organism-based; settings: in vivo; method in brief: as §1
Cynomolgus monkey [26] = test: Ratio of uptake in caudate to cerebellum of anesthetized cynomolgus monkey after 105 mins; type: ADME, organism-based; settings: in vivo, 1.75 h; method in brief: as §4
Cynomolgus monkey [27] = test: Uptake in anesthetized cynomolgus monkey occipital after 12.5 mins; type: ADME, organism-based, Macaca mulatta, Occipital cortex; settings: rhesus monkey, in vivo; method in brief: as §1
Cynomolgus monkey [28] = test: Uptake in anesthetized cynomolgus monkey frontal after 65.0 mins; type: ADME, organism-based, Frontal cortex; settings: in vivo; method in brief: as §1
Cynomolgus monkey [29] = test: Uptake in anesthetized cynomolgus monkey medulla after 4.5 mins; type: ADME, organism-based, Medulla of organ; settings: in vivo, 0.075 h; method in brief: as §1
Cynomolgus monkey [30] = test: Uptake in anesthetized cynomolgus monkey frontal after 105.0 mins; type: ADME, organism-based, Frontal cortex; settings: in vivo, 1.75 h; method in brief: as §1
Cynomolgus monkey [31] = test: Uptake in anesthetized cynomolgus monkey thalamus after 18.5 mins; type: ADME, organism-based; settings: in vivo; method in brief: as §3
Cynomolgus monkey [32] = test: Uptake in anesthetized cynomolgus monkey thalamus after 115.0 mins; type: ADME, organism-based; settings: in vivo; method in brief: as §3
Cynomolgus monkey [33] = test: Ratio of uptake in putamen to cerebellum of anesthetized cynomolgus monkey after 85 mins; type: ADME, organism-based; settings: in vivo; method in brief: as §4
Cynomolgus monkey [34] = test: Ratio of uptake in midbrain to cerebellum of anesthetized cynomolgus monkey after 105 mins; type: ADME, organism-based; settings: in vivo, 1.75 h; method in brief: as §4
Cynomolgus monkey [35] = test: Uptake in anesthetized cynomolgus monkey pons after 85.0 mins; type: ADME, organism-based; settings: in vivo; method in brief: as §3

SMILES: [11CH3]OC(=O)[C@@H]1C2CCC(C[C@@H]1c1cccc(/C=C/I)c1)N2 (stereo not given in full)
- Drug uptake (Cynomolgus monkey [1]): 1.91
- Drug uptake (Cynomolgus monkey [2]): 0.85
- Drug uptake (Cynomolgus monkey [3]): 5.71
- Drug uptake (Cynomolgus monkey [4]): 0.01
- Drug uptake (Cynomolgus monkey [5]): 6.28
- Drug uptake (Cynomolgus monkey [6]): 5.23
- Drug uptake (Cynomolgus monkey [7]): 5.29
- Drug uptake (Cynomolgus monkey [8]): 1.21
- Drug uptake (Cynomolgus monkey [9]): 6.22
- Drug uptake (Cynomolgus monkey [10]): 4.58
- Drug uptake (Cynomolgus monkey [11]): 5.94
- Ratio (Cynomolgus monkey [12]): 1.5
- Drug uptake (Cynomolgus monkey [13]): 5.84
- Drug uptake (Cynomolgus monkey [14]): 3.46
- Drug uptake (Cynomolgus monkey [15]): 5.74
- Drug uptake (Cynomolgus monkey [16]): 5.74
- Drug uptake (Cynomolgus monkey [17]): 2.1
- Drug uptake (Cynomolgus monkey [18]): 5.52
- Ratio (Cynomolgus monkey [19]): 2.1
- Ratio (Cynomolgus monkey [20]): 1.8
- Drug uptake (Cynomolgus monkey [21]): 5.77
- Drug uptake (Cynomolgus monkey [22]): 7.12
- Drug uptake (Cynomolgus monkey [23]): 6.92
- Drug uptake (Cynomolgus monkey [24]): 4.12
- Drug uptake (Cynomolgus monkey [25]): 7.11
- Ratio (Cynomolgus monkey [26]): 1.7
- Drug uptake (Cynomolgus monkey [27]): 4.52
- Drug uptake (Cynomolgus monkey [28]): 3.9
- Drug uptake (Cynomolgus monkey [29]): 3.9
- Drug uptake (Cynomolgus monkey [30]): 3.42
- Drug uptake (Cynomolgus monkey [31]): 6.41
- Drug uptake (Cynomolgus monkey [32]): 6.16
- Ratio (Cynomolgus monkey [33]): 1.8
- Ratio (Cynomolgus monkey [34]): 2.4
- Drug uptake (Cynomolgus monkey [35]): 5.86
